Experimental data as given in ChEMBL document CHEMBL4177653, “Identification of nitroimidazole-oxime derivatives targeting the polo-box domain of polo-like kinase 1” (Bioorg Med Chem, 2017).
≈ marks a conversion by molar mass, not a printed value.

What was measured:
[1] = Cytotoxicity against human 293T cells after 72 hrs by MTT assay; assay type: cell-based; details: HEK-293T cells
HepG2 = assay: Antiproliferative activity against human HepG2 cells after 72 hrs by MTT assay; assay type: functional, cell-based; details: HepG2, 72 h
Procedure, shortened: (§1)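 Cells kept in high-glucose DMEM with L-glutamine, 10% FBS, penicillin/streptomycin, at 37 °C and 5% CO2. Seeded in 96-well plates and preincubated 48 h. Compounds added at preset concentrations (6 wells each; erlotinib as positive reference) for 72 h. MTT in PBS (2.5 mg/mL) added for 4 h, formazan dissolved in DMSO, A570 read. IC50 is the concentration leaving 50% of cells surviving. Mean ± SD of three independent experiments in triplicate.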

MCF7 = assay: Antiproliferative activity against human MCF7 cells after 72 hrs by MTT assay; assay type: functional, cell-based; details: MCF7, 72 h; procedure, shortened: as §1
HeLa = assay: Antiproliferative activity against human HeLa cells after 72 hrs by MTT assay; assay type: functional, cell-based; procedure, shortened: as §1
MGC-803 = assay: Antiproliferative activity against human MGC803 cells after 72 hrs by MTT assay; assay type: functional, cell-based; details: MGC-803, 72 h; procedure, shortened: as §1

SMILES | CC50 at 72 h [1] | IC50 (HepG2) | IC50 (MCF7) | IC50 (HeLa) | IC50 (MGC-803)
Cc1ccccc1C(=O)O/N=C(/Cn1cc([N+](=O)[O-])nc1C)c1ccc(Br)cc1 | 3800 µg/mL (≈ 8310 µM) | 2.37 µg/mL (≈ 5.18 µM) | 2.15 µg/mL (≈ 4.7 µM) | 9.76 µg/mL (≈ 21.3 µM) | 0.84 µg/mL (≈ 1.84 µM)
O=c1[nH]cc(F)c(=O)[nH]1 [FLUOROURACIL] |  | 2.24 µg/mL (≈ 17.2 µM) | 2.19 µg/mL (≈ 16.8 µM) | 3.82 µg/mL (≈ 29.4 µM) | 1.8 µg/mL (≈ 13.8 µM)
Cc1nc([N+](=O)[O-])cn1C/C(=N/OC(=O)c1ccccc1Cl)c1ccc(Br)cc1 | 530 µg/mL (≈ 1110 µM) | 1.33 µg/mL (≈ 2.78 µM) | 1.27 µg/mL (≈ 2.66 µM) | 8.53 µg/mL (≈ 17.9 µM) | 0.16 µg/mL (≈ 0.335 µM)
Cc1nc([N+](=O)[O-])cn1C/C(=N\O)c1ccc(Br)cc1 |  | 17.4 µg/mL (≈ 51.3 µM) | > 20 µg/mL | > 20 µg/mL | > 20 µg/mL
COc1ccccc1C(=O)O/N=C(/Cn1cc([N+](=O)[O-])nc1C)c1ccc(Br)cc1 | 500 µg/mL (≈ 1060 µM) | > 20 µg/mL | 3.13 µg/mL (≈ 6.61 µM) | > 20 µg/mL | 3.53 µg/mL (≈ 7.46 µM)
Cc1cccc(C(=O)O/N=C(/Cn2cc([N+](=O)[O-])nc2C)c2ccc(Br)cc2)c1 | 1300 µg/mL (≈ 2840 µM) | 10.7 µg/mL (≈ 23.3 µM) | 2.82 µg/mL (≈ 6.17 µM) | 12.3 µg/mL (≈ 27 µM) | 3.25 µg/mL (≈ 7.11 µM)
Cc1nc([N+](=O)[O-])cn1C/C(=N/OC(=O)c1ccc(Cl)nc1)c1ccc(Br)cc1 | 250 µg/mL (≈ 522 µM) | 0.71 µg/mL (≈ 1.48 µM) | 0.79 µg/mL (≈ 1.65 µM) | 0.96 µg/mL (≈ 2.01 µM) | 0.82 µg/mL (≈ 1.71 µM)
Cc1nc([N+](=O)[O-])cn1C/C(=N/OC(=O)c1cccc(F)c1)c1ccc(Br)cc1 | 530 µg/mL (≈ 1150 µM) | 0.97 µg/mL (≈ 2.1 µM) | 1.87 µg/mL (≈ 4.05 µM) | 4.55 µg/mL (≈ 9.86 µM) | 0.21 µg/mL (≈ 0.455 µM)
Cc1nc([N+](=O)[O-])cn1C/C(=N/OC(=O)c1ccc(Br)cc1)c1ccc(Br)cc1 | 330 µg/mL (≈ 632 µM) | 2.56 µg/mL (≈ 4.9 µM) | 2.56 µg/mL (≈ 4.9 µM) | 5.67 µg/mL (≈ 10.9 µM) | 1.48 µg/mL (≈ 2.83 µM)
Cc1nc([N+](=O)[O-])cn1C/C(=N/OC(=O)c1cccnc1Cl)c1ccc(Br)cc1 | 12000 µg/mL (≈ 25100 µM) | 0.76 µg/mL (≈ 1.59 µM) | 0.76 µg/mL (≈ 1.59 µM) | 1.28 µg/mL (≈ 2.67 µM) | 0.73 µg/mL (≈ 1.52 µM)
Cc1nc([N+](=O)[O-])cn1C/C(=N/OC(=O)c1ccc([N+](=O)[O-])cc1)c1ccc(Br)cc1 | 160 µg/mL (≈ 328 µM) | 1.43 µg/mL (≈ 2.93 µM) | 0.86 µg/mL (≈ 1.76 µM) | 12.4 µg/mL (≈ 25.4 µM) | 0.37 µg/mL (≈ 0.758 µM)
Cc1nc([N+](=O)[O-])cn1C/C(=N/OC(=O)c1cccc(Cl)c1)c1ccc(Br)cc1 | 700 µg/mL (≈ 1470 µM) | 1.15 µg/mL (≈ 2.41 µM) | 0.84 µg/mL (≈ 1.76 µM) | 4.09 µg/mL (≈ 8.56 µM) | 0.18 µg/mL (≈ 0.377 µM)
